Experimental data of several laboratories.
Lines come from different studies, so protocols differ.
Target: Serine/threonine-protein kinase D1 (PRKD1, Homo sapiens, UniProt Q15139)

CNc1cccc2cc(C(=O)Nc3ccc(C(=O)O)cc3)c(=O)[nH]c12 — inhibition (enzyme activity; inhibitor; 10 µM): -3.9%
Cn1cnc(Br)c1C1=CN(c2ncnc3[nH]cnc23)CCS1 — inhibition (enzyme activity; inhibitor; radiometric; 2 µM): 91.4%
c1ccc(CNc2nc(N3CCOc4ccccc43)nc3c2CCCC3)cc1 — inhibition (target engagement in cells; inhibitor; chemoproteomics; 20 mM): -8.8%
COc1cc(Cl)c(C(=O)N[C@@H](CN[C@H]2CC[C@@H](N)CC2)Cc2ccc(C#N)cc2)cc1-c1ccc(CN[C@H](C)c2ccc(C)cc2)o1 — remaining activity (enzyme activity; inhibitor; 1 µM): 99%
Cc1ccc(Nc2nccc(N(C)c3ccc4c(C)n(C)nc4c3)n2)cc1S(N)(=O)=O — inhibition (enzyme activity; inhibitor; 10 µM): 23%
Cc1sc(C(=O)NC2COC2)cc1-n1cc(NC(=O)Nc2c(F)cccc2Cl)cn1 — remaining activity (enzyme activity; inhibitor; 10 µM): 93.3%
CCN(CC)CCNC(=O)c1c(C)[nH]c(/C=C2\C(=O)Nc3ccc(F)cc32)c1C — remaining signal (cell-free assay; 0.5 µM): 20%
Cc1nc(Cc2cccc(C(F)(F)F)c2)sc1-c1ccc(C(N)=O)nc1 — remaining binding (cell-free assay; competition with immobilised ligand; 1 µM): 93%
CC(C)(C)C(=O)c1sc(NC2CCCCC2)nc1N — remaining activity (enzyme activity; inhibitor; 10 µM): 85%
CC/C(=N\NC(=O)NCc1cccc(O)c1)c1ccc(O)c(C)c1O — inhibition (enzyme activity; inhibitor; 0.1 µM): -0.2%
Nc1ncnc2occ(-c3ccc(NC(=O)Nc4cc(C(F)(F)F)ccc4F)cc3)c12 — remaining signal (cell-free assay; inhibitor; 20 µM): 30%
N#CCCc1ccc2c(c1)-c1[nH]c3ccc([N+](=O)[O-])cc3c1CC(=O)N2 — remaining signal (cell-free assay; 0.5 µM): 87.5%
CS(=O)(=O)NCC[C@H](NC(=O)c1cncc2c1cnn2-c1ccc(F)cc1)c1ccnc(S(C)(=O)=O)c1 — remaining binding (cell-free assay; competition with immobilised ligand; 1 µM): 92%
CC(C)(C)c1nc(-c2cccc(NS(=O)(=O)c3c(F)cccc3F)c2F)c(-c2ccnc(N)n2)s1 — remaining activity (enzyme activity; inhibitor; radiometric; 1 µM): 33%
CN(c1ncccc1CNc1nc(Nc2ccc3c(c2)CC(=O)N3)ncc1C(F)(F)F)S(C)(=O)=O — inhibition (enzyme activity; inhibitor; 1 µM): 49%
COc1cc2ncnc(Nc3ccc(Oc4ccccc4)cc3C)c2cc1OC — inhibition (enzyme activity; inhibitor; 1 µM): 8%
CNC(=O)Nc1ccc2c(c1)[C@@]1(CC2)OC(=O)N(CC(=O)N(Cc2ccc(F)cc2)[C@@H](C)C(F)(F)F)C1=O — remaining binding (cell-free assay; competition with immobilised ligand; 1 µM): 100%
CCCS(=O)(=O)Nc1ccc(F)c(C(=O)c2c[nH]c3ncc(-c4ccc(Cl)cc4)cc23)c1F — inhibition (enzyme activity; inhibitor; 1 µM): < 10%
CCOc1cc(-c2nncn2C)ccc1Nc1ncc2cc(C)nc(NCC(C)(C)C)c2n1 — inhibition (enzyme activity; inhibitor; FRET; 1 µM): 37%
FC(F)(F)Oc1cccc(-c2cnc3ccc(-c4ccncc4)nn23)c1 — activity vs control (enzyme activity; inhibitor; radiometric; 5 µM): 158%
CC(=O)N1CCC(c2ccc(C(=O)NC3=NCCN3)cc2C(F)(F)F)CC1 — remaining binding (cell-free assay; competition with immobilised ligand; 1 µM): 100%
Cn1cncc1C1=CN(c2ncnc3[nH]cnc23)CCS1 — inhibition (enzyme activity; inhibitor; radiometric; 2 µM): 89.2%
Cc1c(C(=O)O)cc(-c2ccc(C3CCNCC3)cc2)c2ccc(-c3ccc(C(F)(F)F)cc3)cc12 — remaining binding (binding; competition with immobilised ligand; 1 µM): 100%
Oc1cccc(-c2nc(N3CCOCC3)c3oc4ncccc4c3n2)c1 — remaining activity (enzyme activity; inhibitor; 10 µM): 120%
CC(C)CC(=O)N1CCc2nc(-c3ccc(Br)cc3)nc(N(C)Cc3ccccc3)c2C1 — remaining binding (cell-free assay; competition with immobilised ligand; 0.1 µM): 87%
CNC(=O)c1cc(Oc2ccc(NC(=O)Nc3ccc(Cl)c(C(F)(F)F)c3)cc2)ccn1 — inhibition (enzyme activity; inhibitor; 10 µM): 13%
O=c1nc(-c2ccccn2)sc2ccccc12 — remaining binding (binding; competition with immobilised ligand; 1 µM): 100%
O=C1NC(=O)c2cc(Nc3ccc(F)cc3)c(Nc3ccc(F)cc3)cc21 — remaining signal (cell-free assay; 0.5 µM): 92.2%
Cc1cc(NC(=O)c2cccc3cc(-c4cccc5[nH]nc(N)c45)ccc23)ccc1F — activity vs control (enzyme activity; inhibitor; 0.1 µM): 76%
Cc1ccc(C(=O)NCc2ccsc2)cc1C#Cc1cn(C(C)C)c2ncnc(N)c12 — activity vs control (enzyme activity; inhibitor; 1 µM): 91%
COc1cc2ncnc(Nc3ccc(F)c(Cl)c3)c2cc1OCCCN1CCOCC1 — remaining signal (cell-free assay; 0.5 µM): 85.4%
CCCCN(CCCC)C(=O)CN1C[C@H](c2cc(OC)c3c(c2)OCO3)[C@@H](C(=O)O)[C@@H]1CC(C)(C)CCC — remaining binding (cell-free assay; competition with immobilised ligand; 1 µM): 79.4%
Cn1c(=O)n(-c2ccc(C(C)(C)C#N)cc2)c2c3cc(-c4cnc5ccccc5c4)ccc3ncc21 — remaining activity (enzyme activity; inhibitor; 10 µM): 107%
Nc1nc(Nc2ccccc2)sc1C(=O)c1c(F)cccc1F — remaining activity (enzyme activity; inhibitor; 10 µM): 46%
